Compound activity: PubChem, several laboratories
Most compounds without a hit are left out; they make up all but 2.2% or so of the library.
ASAP1 inh: ASAP1 ArfGAP inhibition | ASAP1-stimulated ARF1 GTP hydrolysis, GDP FP detection | 360,000 compounds, 0.19% hits | AID 624377 | Q9ULH1 | inhibition, % at 16.5 µM; in the data active = inhibition above about 25%;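 note: 0% = vehicle with enzyme and substrate and 100% = no enzyme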
Target sequence (Q9ULH1 325-724 limits assumed): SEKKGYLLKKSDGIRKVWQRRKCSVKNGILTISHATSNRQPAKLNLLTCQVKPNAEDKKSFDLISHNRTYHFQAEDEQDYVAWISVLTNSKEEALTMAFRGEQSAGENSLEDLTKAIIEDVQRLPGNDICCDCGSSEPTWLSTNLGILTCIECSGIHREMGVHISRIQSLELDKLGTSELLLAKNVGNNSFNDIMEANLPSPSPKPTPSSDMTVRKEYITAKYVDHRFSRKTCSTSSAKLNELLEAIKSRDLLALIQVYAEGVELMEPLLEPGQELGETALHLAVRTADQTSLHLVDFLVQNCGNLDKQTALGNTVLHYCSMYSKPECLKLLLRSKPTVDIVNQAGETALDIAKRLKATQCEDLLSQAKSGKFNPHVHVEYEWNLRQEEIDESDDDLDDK
ARFGAP1 inhibitor: inhibits rat ARF GTPase activating protein 1. AID 651572. inhibition, % at 16.5 µM. Arfgap1-stimulated ARF1 GTP hydrolysis, GDP FP detection. Q62848. 360,000 compounds, 0.26% hits;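 active = inhibition above a per-plate limit, mean inhibition of low control wells plus 3 SD, cut at about 25% in these data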;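 note: 0% = DMSO wells with enzyme and 100% = wells lacking Arfgap1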
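Assay system: Rat Arfgap1 GAP domain (His6, aa 1-136), purified enzyme | Buffer or medium: HEPES 25 mM pH 7.5, NaCl 150 mM, MgCl2, DTT | Schedule: GTP hydrolysis reaction 2 h at 25 °C | Signal: FP of antibody-bound GDP Alexa 633 tracer, ex 620/em 688 nm | Measure: Percent inhibition of Arfgap1-stimulated GTP hydrolysis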
V-ATPase pHluor: regulators of yeast V-ATPase proton transport. S. cerevisiae, pHLuorin cytosolic pH fluorescence. 350,000 compounds, 0.37% hits. response, % at 10 µM. AID 504577; in the data active = response mostly above about 7.3%, no sharp cut-off; inactive = mostly below about 5.4%; note: actives read high
NRP1-CendR mod: NRP-1/CendR interaction modulation | O14786 | FAM-RPARPAR peptide binding to NRP-1, fluorescence polarization | inhibition, % at 25 µM | 360,000 compounds, 0.85% hits;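 active = inhibition or corrected inhibition above about 18%, plus a signal ratio from 0.5 to 1.5, limit read from the data, passing the limit was not always enough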
Exocytosis inh: blocks lytic granule exocytosis; TALL-104 LAMP-1 surface exposure, flow cytometry; cells stimulated with thapsigargin and PMA; inhibition, % at 10 µM; 360,000 compounds, 0.66% hits;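 active = inhibition above about 55%, limit read from the data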
Granule exo CP1: lytic granule exocytosis inhibition | shares compounds with Exocytosis inh | TALL-104 cells, LAMP-1 externalization, flow cytometry; stimulated with PMA plus thapsigargin | inhibition, % at 10 µM | 1,500 compounds, 11% hits | AID 651954; in the data active = inhibition above about 60%;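 note: 0% = stimulated vehicle wells and 100% = unstimulated wells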
The depositor's hits bear a star; · = not tested or not shown.

SMILES	ASAP1 inh	ARFGAP1 inhibitor	V-ATPase pHluor	NRP1-CendR mod	Exocytosis inh	Granule exo CP1
COc1cc(NC(=O)c2cccc3c2C(=O)N(C2CCCCC2)C3)cc(OC)c1OC	1	0	-3	0	94*	12
CC1CCN(C(=O)Cn2nnc(-c3ccccc3)n2)CC1	-8	5	0	16	58*	-12
Nc1[nH]c(C(=O)c2ccccc2)c(-c2ccc3ccccc3c2)c1C(=O)NCc1cccc2ccccc12	-2	9	·	·	·	·
COc1ccc(NC(=O)C2Cc3c(-c4cccc(C(C)=O)c4)ccnc3O2)cn1 (centres undefined)	7	-8	·	8	5	·
COc1ccc(OC)c(NC(=O)c2ccccc2N(C)S(=O)(=O)c2ccc(C)cc2)c1	12	1	2	6	61*	-13
C(=C\c1ccccc1)/CSc1nnc(-c2cnccn2)n1Cc1ccco1	-7	-6	7	6	63*	-9
COc1ccc(NC(=O)Nc2ccc3c(c2)C(=O)N([C@H](C)CO)C[C@H](C)[C@H](CN(C)C)OCCCC[C@@H](C)O3)cc1	11	2	·	·	·	·
O=Cc1ccc(F)c([B-](F)(F)F)c1	-16	6	1	-10	-5	·
Cc1ccc(NC(=O)CN(C)CC(=O)Nc2ccc(N3CCOCC3)cc2)cc1F	-1	-2	-3	6	99*	-11
COC(=O)c1ccc(NCc2c(O)ccc(O)c2Br)cc1Cl	13	18	0	-10	98*	80*
CCC1(C)CC(CCNS(=O)(=O)c2ccc(C)cc2)(c2ccc(C)cc2)CCO1 (centres undefined)	-17	-6	0	18	57*	-12
COc1cc2c(cc1OC)C(c1ccc(-c3ccc(Cl)c(Cl)c3)o1)=NCC2	4	1	5	-34	94*	91*
O=C(CSc1nnc(-c2ccccc2F)o1)N1CCCC1	-5	-2	2	4	-3	·
Cc1ccc(S(=O)(=O)Nc2ccc(O)c(Sc3ncn[nH]3)c2)cc1	4	4	1	14	-4	·
O=C(Nc1ccc(N2CCCCCC2)cc1)c1ccc[nH]1	1	3	1	6	-3	·
COc1cccc(C(=O)NNS(=O)(=O)c2ccc(C)cc2)c1	-5	5	-3	4	7	·
CSc1nn(CCC#N)c(=O)[nH]c1=O	12	-4	·	·	·	·
O=C(CN1CCOCC1)NN=C(c1ccccc1)c1ccccc1	-1	4	-4	12	2	·
CC[C@H](C)[C@H]1CNC(=S)N1CC1CCN(CCC23CC4CC(CC(C4)C2)C3)CC1	-11	-3	-2	-1	-2	·
O=[N+]([O-])c1ccc(Sc2nc3ccccc3o2)c([N+](=O)[O-])c1	7	0	8	0	22	·
COc1cc2c(cc1OC)C(c1ccc(-c3cc(Cl)ccc3Cl)o1)=NCC2	·	·	-3	-8	6	·
CC(=O)Nc1ccc(S(=O)(=O)NCC(=O)NCCc2ccc(S(N)(=O)=O)cc2)cc1	3	0	1	17	-3	·
CCOCCCNC(=S)N1CCCN(c2nc3c(C)c(C)ccc3cc2C#N)CC1	2	5	-2	-16	91*	79*
CS(=O)(=O)N(Cc1ccc(C(=O)Nc2ccccc2Sc2ccccc2)cc1)c1ccccc1	6	6	-2	-3	85*	-2
COc1ccc(/C=C/c2onc(C)c2S(=O)(=O)N2CCC(C(=O)N3CCC(C)CC3)CC2)cc1	0	9	-3	0	76*	-14
SMILES	ASAP1 inh	ARFGAP1 inhibitor	V-ATPase pHluor	NRP1-CendR mod	Exocytosis inh	Granule exo CP1
Cc1ccc(/C=N/N2CCN(Cc3ccccc3)CC2)o1	-10	5	-6	6	4	·
CCOc1ccc(C(=O)Nc2cc(-c3nc4ccccc4[nH]3)ccc2C)cc1[N+](=O)[O-]	18	6	-7	-3	29	·
O=C(Cc1ccc(F)cc1)NCCc1cnc[nH]1	-5	2	-1	2	-5	·
O=C(CCS(=O)(=O)c1ccccc1)N1CCCc2ccccc21	8	10	-3	14	74*	9
COc1ccc(C2O[C@@H](C)[C@@H]3C(=O)N4CCc5c([nH]c6ccccc56)[C@@H]4C[C@@H]3N2C)cc1 (some centres undefined)	0	-6	·	·	·	·
COCCNC(=S)N(CCc1c(C)[nH]c2ccc(F)cc12)Cc1ccc(C)cc1	4	21	3	11	77*	23
COc1ccc(C(=O)NN/C=C/C(=O)c2ccc(Br)cc2)cc1	-3	6	5	-8	-3	·
O=C(CN1CCN(Cc2cccc3ccccc23)CC1)NCCc1ccccc1	-4	-1	0	-6	78*	-13
CCC1=C2CC[C@H]3C(=O)N(C)C(=O)[C@H]3[C@H]2[C@@]2(Cc3ccccc3)C(=NCC(=O)OC)OC(=O)N2C1=O	6	-4	-4	6	84*	-15
COCCN(CCOC)Cc1cc(=O)oc2cc(C)c(C)cc12	-2	7	·	-11	1	·
CCOc1cccc(CN(C)CC2CCCN(CCc3ccc(Cl)cc3)C2)c1O (centres undefined)	0	7	-3	-5	76*	-2
CCOc1ccc(C(=O)NC2CCCCCCC2)cc1	-4	3	3	8	0	·
CCc1ccccc1NC(=O)CNC(=O)c1ccc(-n2cncn2)c([N+](=O)[O-])c1	-5	-1	1	0	66*	-2
